Only some compounds are listed: those with a hit (about 1.8% of all), similar ones and a draw of the others.
MLLE-PAM2 inh – inhibitors of microRNA-mediated deadenylation, human PABP1 MLLE binding | P11940 | GST-MLLE / FITC-PAM2 fluorescence polarization | inhibition, % at 20 µM | hit rate 0.36% among 360,000 | AID 588489; in the data active means inhibition above about 35%, passing the limit was not always enough;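 further: plate controls were DMSO wells with GST-MLLE for no effect and wells lacking GST-MLLE protein for full effect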
PABP FP inh – blocks human PABP binding to poly(A) RNA. fluorescence polarization. calls only at 35 µM. hit rate 1% among 290,000;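 further: calls also rest on retests at 20 µM and on dose response follow-up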
SKN-1 block – C. elegans SKN-1 inhibition; C. elegans VP596 Pgst-4::GFP/RFP ratio, acrylamide-induced, 24 h; inhibition, % at 21.8 µM; hit rate 0.49% among 360,000; AID 624304;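 active means interference check ratio from 0.5 to 1.5 plus GFP to RFP signal ratio inhibition reaching or exceeding a fixed threshold, cut at about 30% in these data, passing the limit was not always enough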
MT1-MMP act inh – blocks activation of human MT1-MMP. HT1080 RFP-PRO-GFP cells, GFP/RFP ratio fluorescence, overnight; percent of plate control window, DMSO zero. hit rate 0.061% among 360,000. GFP/RFP ratio change, % at 20 µM. P50281;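 active means GFP/RFP ratio change of at least 30% with cell ATP level not reduced by more than half and red fluorescence within 50% of control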
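Test system: HT1080 RFP-PRO-GFP cells; Benchmarks: DMSO and RFP-L50D-GFP cell wells; Timing: cells overnight before dosing, compound overnight, 37 °C, 5% CO2; Compound: one 20 µM compound dose with 1% DMSO; Read-out: GFP/RFP fluorescence ratio.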
eIF4H inh – inhibitors of RNA binding by human eIF4H; hit rate 0.94% among 290,000; eIF4H fluorescence polarization binding assay; AID 2012; Q15056; inhibition, % at 35 µM;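 further: calls also rest on retests at 20 µM and on dose response follow-up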
Active calls of the source: *; i = inactive; ? = inconclusive; · = no result given; + = active, no number. Unless noted, how the calls were made is not given here.

SMILES | MLLE-PAM2 inh | PABP FP inh | SKN-1 block | MT1-MMP act inh | eIF4H inh
CC(CS(=O)(=O)c1ccc2c(c1)NC(=O)CS2)C(=O)N1CCN(c2cccc(Cl)c2)CC1 (stereo unspecified) | -28 | + | 7 | 6 | 74*
Cc1ccc2ccccc2c1C(O)c1ncc(-c2cccc(F)c2)[nH]1 (stereo unspecified) | 5 | · | 12 | -1 | ·
Cc1c(C)n(Cc2ccccc2)c2ccc(C(=O)OCCN(C)C)cc12 | -6 | i | 36* | -11 | 13
CCn1c(SCC(=O)c2cc(C)n(C)c2C)nnc1-c1ccccc1 | -1 | i | 13 | 5 | 6
Cc1ccc2c(c1)c1n[nH]c(=S)nc1n2CCc1ccccc1 | 41* | i | 6 | 2 | -4
COCCNC(=S)N(c1ccccc1)C(C)C | -13 | i | -15 | 2 | 2.5*
CSc1ncc(-c2ccccc2)cn1 | 13 | i | 27 | 1 | -14
COCCNC(=O)c1ccc(-n2c(SCc3ccncc3)nc3ccccc3c2=O)cc1 | 2 | + | -2 | -4 | +
COC1=CC(=O)OC(c2cccc(C(F)(F)F)c2)C1 (stereo unspecified) | · | · | 4 | 3 | ·
Cc1ccc(C(=O)CNc2ccc(Br)cc2)cc1 | 7 | i | -22 | 1 | 1
CC(NC(=O)c1cc(COc2ccccc2)on1)c1nccs1 (stereo unspecified) | -6 | i | 35* | 0 | -16
N#CC(=C1C=C(Br)C(=NO)C=C1Cl)c1cccc2ccccc12 | -11 | · | 6 | 0 | ·
COc1ccc(CNC(=O)COC(=O)c2ccc(S(=O)(=O)N3CCOCC3)cc2)cc1 | -14 | · | -4 | 1 | ·
Fc1ccc(-c2nnc(-c3ccc(F)cc3)o2)cc1 | -2 | i | 39* | -1 | -3
COCCNC(=S)N(CCCN(C)C)Cc1cc2cc3c(cc2[nH]c1=O)OCCO3 | -80 | i | -2 | -2 | 10
O=S(=O)(O)c1cc(O)c2cc(Nc3ccccc3)ccc2c1 | 46* | · | 21 | -6 | ·
CSc1nsc(/C=C/Nc2ccc(F)cc2)c1C#N | -30 | + | 8 | -38 | 77*
Cn1c(SCc2nnc(-c3ccccc3)o2)nc2ccccc21 | -72 | i | -3 | -2 | -3
Cc1ccnc(SCc2cc(=O)c(OC(=O)c3ccco3)co2)n1 | -2 | + | 4 | · | 7.6*
Cn1c(SCC(=O)N/N=C/C=C\c2ccco2)nc2ccccc21 | -14 | + | -2 | -3 | 90*
Cc1ccc(S(=O)(=O)Nc2ccc(N3CCOCC3)nc2)cc1 | -15 | i | 2 | -8 | ?
CC(=O)c1c(Cl)nc2cccc3c2c1-c1ccccc1C3=O | 50* | i | 7 | -23 | -2
COc1ccc(N2C(=O)CSC2c2ccc(F)cc2)cc1 (stereo unspecified) | -6 | i | 5 | 1 | -5
Cc1ccc(C)c(NC(=O)c2ccc3ccccc3n2)c1 | 8 | i | 6 | -4 | -1
Cc1ccc2c(c1)S/C(=C/c1ccc[n+](C)c1)N2CCO | -119 | i | -6 | -33 | 2
SMILES | MLLE-PAM2 inh | PABP FP inh | SKN-1 block | MT1-MMP act inh | eIF4H inh
Cc1ccc(S(=O)(=O)c2cc3c(=O)n4cccc(C)c4nc3n(Cc3ccco3)c2=N)cc1C | · | i | · | · | 24
C(=NN=C(NN=Cc1cccs1)NN=Cc1cccs1)c1cccs1 | -24 | · | 16 | 11 | ·
CCc1ccc(S(=O)(=O)/N=C2\C=CC(=O)c3ccccc32)cc1 | · | i | · | · | -1
O=C(CCCc1ccccc1)Nc1ccccc1C(F)(F)F | -9 | i | 16 | 0 | -7
Cc1ccc(C(=O)Nc2ccc(N3CCN(C)CC3)cc2)c(Cl)c1 | 1 | i | -8 | -6 | -7
O=C(O)CCCN1C(=O)/C(=C/c2ccc(-c3nc4ccccc4s3)o2)SC1=S | -71 | + | 33 | -20 | ?
Nc1nc(-c2ccc(-c3ccccc3)cc2)cs1 | 34 | i | 66* | -3 | 11
Cc1ccc(S(=O)(=O)N(CC(=O)O)Cc2ccco2)cc1 | 13 | + | -4 | -3 | 71*
CCOC(=O)C1=C(C)Nc2ccccc2N=C1NC(=O)C1CCN(C(=O)c2ccccc2C)CC1 | 2 | · | -51 | 0 | ·
CCCNCc1cc(Cl)c(OCC)c(Cl)c1 | -2 | i | 42* | · | -1
OC(c1ccc(Cl)cc1)c1ncc(-c2ccc(Oc3ccccc3)cc2)[nH]1 (stereo unspecified) | -11 | · | 8 | 4 | ·
c1ccc(-c2csc(Nc3ccccn3)n2)cc1 | 11 | i | 67* | 1 | 3
O=S1(=O)CC(O)C(Nc2ccccc2)C1 (stereo unspecified) | 7 | i | 19 | 2 | +
O=C(NC(=S)Nc1ccccc1Cl)C1CC1 | 41* | i | 19 | 2 | 2
O=C(c1cc2c(c(-c3cccc(-c4ccc(F)cc4)c3)n1)[C@H](CCO)N(C(=O)c1ccc3c(c1)OCO3)C2)N1CCOCC1 | · | · | 0 | 2 | ·
CCN(CC)c1ccc(N=Cc2ccc([N+](=O)[O-])o2)cc1 | -17 | + | 10 | 6 | 72*
CC(C)CS(=O)(=O)C1=NN2C(=N)/C(=C\c3ccc(OC(=O)c4ccco4)cc3)C(=O)N=C2S1 | -20 | + | 6 | -25 | 66*
c1ccc(-c2csc(N3CCN(c4ccccn4)CC3)n2)cc1 | 0 | i | 47* | 9 | -8
N#C/C(=C\c1sc(N2CCOCC2)nc1-c1ccccc1)C(=O)Nc1cccc2ccccc12 | · | + | · | · | 55*
O=C(Cc1ccccc1)N[C@@H]1c2ccccc2CC[C@@H]1OCc1ccccc1 | -7 | · | -10 | -10 | ·
O=C(CSc1nnc(C2CC2)n1C1CC1)Nc1cccc(Br)c1 | -19 | · | -11 | 1 | ·
O=C(O)CN1C(=O)/C(=C\c2cc(Br)ccc2OCc2ccccc2Cl)SC1=S | 25 | + | -2 | · | 60*
CCOC(=O)N1CCN(C(=O)c2ccc3c(c2)sc2nc(-c4ccc(OC)cc4)cn23)CC1 | 30 | i | 3 | 3 | -8
COc1ccc(NC(=S)NC(NC(=O)c2cccc(Cl)c2)C(Cl)(Cl)Cl)c([N+](=O)[O-])c1 (stereo unspecified) | 38* | i | 19 | 6 | 11
